In publication PMC8276234 (Journal of medicinal chemistry, 2019):
Entries after “also recorded” stand apart in the source; their conditions may differ.

Key:
b’ domain of PDI = b’ domain of PDI (Homo sapiens, UniProt P07237); test: ANS spectral scan; format: binding; conditions: 5 μM PDI, 100 μM compound
How it was run: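 Human PDI was preincubated with 100 μM compound or matching DMSO in TBS at 37 °C for 1 h. ANS was then added, followed by 20 min in the dark at 25 °C. Fluorescence spectrum: Ex 370 nm, Em 400–700 nm.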

PDI [1] = molecular target: T1, PDI (Homo sapiens, UniProt P07237); test: PDI reductase assay; format: biochemical; conditions: for fold reduction of potency: replacing the nitrile in BAP2 (6) and 32 with a trifluoromethyl group; for PDI inhibitory activity (in words): PDI reductase assay
How it was run: (§1)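 N-terminal His-tagged human PDI was expressed in E. coli BL21(DE3) pLysS with 1 mM IPTG for 4 h at 37 °C. It was purified on Ni-NTA and dialyzed into 100 mM sodium phosphate, 2 mM EDTA, pH 7.0. PDI (0.4 μM) was preincubated 1 h with compound in phosphate/EDTA buffer with 8 μM DTT. DTT (500 μM) and bovine insulin (130 μM) were then added at room temperature. Aggregation was read at 620 nm. Percent activity came from the 0–80 min change, corrected for DTT alone.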

GBM cell = test: Combination with As2O3, GBM cell proliferation; format: cell-based
MMP9 = test: Western blot of cell lysates, MMP9; format: cell-based, human; conditions: U87MG cells, 10 μM (PACMA31 0.25 μM), 48 hours
How it was run: (§2)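 Treated U87MG cells were lysed by sonication in Tris/NaCl/Triton X-100/SDS buffer (pH 7.4) and spun at 13,500×g, 4 °C, 10 min. Protein was quantified by BCA. 30 μg per lane ran on 10% gels and transferred to PVDF. Primary antibodies were applied overnight at 4 °C. Fluorescent secondaries were imaged.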

U87MG cells = test: Bromouridine RNA sequencing; format: cell-based, human; conditions: 10 μM compound 18, U87MG cells, 4 hours
How it was run: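 U87MG cells exposed to test compound or DMSO for 4 h, with 2 mM bromouridine added for the last 30 min. Total RNA was TRIzol-extracted, and Bru-labelled RNA was captured on anti-BrdU antibody magnetic beads, then sequenced. Reads were mapped to hg19. Genes were filtered to size >300 bp and mean RPKM >0.5, and ranked by transcription fold change versus control for pre-ranked GSEA.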

A172 cells = test: Transwell migration assay; format: cell-based, human; conditions: 4 hours
How it was run: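 Treated A172 cells (1 x 10^5) were seeded into inserts with 8.0 µm PET membranes in serum-free medium. The lower well held DMEM with 10% FBS, and FBS-free wells served as control. After 4 h, cells were Giemsa-stained and 5 fields per well were imaged at 10X.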

wild-type PDI = wild-type PDI (Homo sapiens, UniProt P07237); test: Thermal shift assay, wild-type PDI; format: binding; conditions: for stabilization of PDI to thermal denaturation: 100 μM; for increase of melting temperature: recombinant PDI, dose-dependent, up to 100 μM
How it was run: (§3)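 Purified PDI (wild-type, C53S/C397S or H256A; 0.5 mg/mL in 50 mM Tris, pH 7.0) was mixed with compound in DMSO and ROX dye. Samples were heated from 25 to 99 °C at 1 °C/min. Boltzmann melting temperature was compared with the 5% DMSO control.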

H256A PDI [2] = molecular target: T2, H256A PDI (Homo sapiens, UniProt P07237, H256A); test: PDI reductase assay, H256A mutant PDI; format: biochemical; conditions: 10 μM
How it was run: as §1

H256A PDI [3] = molecular target: T2, H256A PDI; test: Thermal shift assay, H256A PDI; format: binding; conditions: 100 μM
How it was run: as §3

PDI [4] = molecular target: T1, PDI; test: PDI reductase assay after competition with N-acetyl cysteine; format: biochemical; conditions: compound 40 μM; 0, 1, 2 or 5 mM NAC
How it was run: as §1

C53S/C397S PDI = C53S/C397S PDI (Homo sapiens, UniProt P07237, C397S/C53S); test: Thermal shift assay, C53S/C397S PDI; format: binding; conditions: 100 μM
How it was run: as §3

[5] = system: HFF-1 normal human fibroblast cells; test: MTT assay in normal fibroblasts; format: cell-based; conditions: potency in NU04 versus HFF-1 cells
D54 cells = test: Clonogenic survival assay with ionizing radiation; format: cell-based; conditions: 1 μM, 0-6 Gy
How it was run: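 D54 monolayer cells (37 °C, 5% CO2, mycoplasma-tested, STR-authenticated) were irradiated at 0, 1, 2, 4 or 6 Gy and plated immediately at 200, 200, 400, 600 and 1000 cells/well. Test compounds (1 μM), reference inhibitor (0.05 μM) or DMSO were added. After 10–12 days, colonies were stained with 0.1% crystal violet.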

MMP2 = test: Gelatin zymography and Western blot of conditioned media; format: cell-based, human; conditions: U87MG cells, 10 μM (PACMA31 0.25 μM), 48 hours
How it was run: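 U87MG cells (0.5 x 10^6/well) attached overnight and were serum-starved 12 h before treatment. Cleared conditioned media (5 µg protein) ran on 10% SDS-PAGE with 0.1% gelatin. Gels were washed in 2.5% Triton X-100 Tris/CaCl2/ZnCl2 buffer, incubated overnight at 37 °C, then Coomassie R-250 stained and destained. Cleaved MMP2 in media was also assessed by Western blot.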

GRP78 = test: Western blot, GRP78 expression; format: cell-based, human; conditions: U87MG cells; 20 μM (PACMA31 1.0 μM), 24 hours
How it was run: as §2

EIF2α = test: Western blot, phosphorylation of EIF2α; format: cell-based, human; conditions: U87MG and A172 cells; 20 μM (PACMA31 1.0 μM), 2 hours
How it was run: as §2

Chain of C53S/C397S PDI (P07237 18-508 C53S/C397S): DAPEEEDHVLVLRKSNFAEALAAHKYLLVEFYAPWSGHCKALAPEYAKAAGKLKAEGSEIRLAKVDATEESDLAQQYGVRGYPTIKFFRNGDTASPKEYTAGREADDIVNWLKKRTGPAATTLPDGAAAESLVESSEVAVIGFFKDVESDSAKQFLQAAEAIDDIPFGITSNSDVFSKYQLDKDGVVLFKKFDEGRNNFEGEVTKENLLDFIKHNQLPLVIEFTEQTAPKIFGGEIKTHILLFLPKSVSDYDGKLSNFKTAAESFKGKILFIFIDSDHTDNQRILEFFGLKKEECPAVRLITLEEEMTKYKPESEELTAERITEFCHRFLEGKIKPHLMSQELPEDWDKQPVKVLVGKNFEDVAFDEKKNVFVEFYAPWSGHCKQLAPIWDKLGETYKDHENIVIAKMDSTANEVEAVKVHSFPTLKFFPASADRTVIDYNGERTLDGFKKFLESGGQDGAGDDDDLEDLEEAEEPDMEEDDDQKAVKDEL
Chain of wild-type PDI (P07237 18-508): as the sequence (P07237 18-508 C53S/C397S) above, with S36C, S380C counted along it
T1 sequence (P07237 18-508): as the sequence (P07237 18-508 C53S/C397S) above, with S36C, S380C counted along it
Chain of b’ domain of PDI (P07237 18-508): as the sequence (P07237 18-508 C53S/C397S) above, with S36C, S380C counted along it
T2 sequence (P07237 18-508 H256A): as the sequence (P07237 18-508 C53S/C397S) above, with S36C, H239A, S380C counted along it

`COc1ccc(C(=O)/C=C/c2cccc(C#N)c2)cc1` [Compound 8, (E)-3-(3-(4-Methoxyphenyl)-3-oxoprop-1-en-1-yl)benzonitrile] was tested, and the “effect on ANS fluorescence” value (b’ domain of PDI) was “did not hinder dye fluorescence”.
`N#Cc1cccc(/C=C/C(=O)c2ccc(Br)cc2)c1` [Compound 10, (E)-3-(3-(4-Bromophenyl)-3-oxoprop-1-en-1-yl)benzonitrile] was tested, and the “fold decrease in the inhibition of PDI activity” value (PDI [1]; replacement of the hydroxyl group (6) with bromine) was 2 fold.
With `N#Cc1cccc(/C=C/C(=O)c2ccc(S(N)(=O)=O)cc2)c1` [Compound 13, (E)-4-(3-(3-Cyanophenyl)acryloyl)benzenesulfonamide] the “inhibition of GBM cell proliferation in combination with As2O3” value (from here on “inhibition of GBM cell proliferation”) (GBM cell) was “synergistically”.
In the case of `CN(C)S(=O)(=O)c1ccc(C(=O)/C=C/c2cccc(C#N)c2)cc1` [Compound 14, (E)-4-(3-(3-Cyanophenyl)acryloyl)-N,N-dimethylbenzenesulfonamide], the “inhibition of GBM cell proliferation” value (GBM cell) is reported as “synergistically”.
`CCN(CC)S(=O)(=O)c1ccc(C(=O)/C=C/c2cccc(C#N)c2)cc1` [Compound 15, (E)-4-(3-(3-Cyanophenyl)acryloyl)-N,N-diethylbenzenesulfonamide] was tested, and the “inhibition of GBM cell proliferation” value (GBM cell) was “synergistically”.
With `CCCCCN(CCCCC)S(=O)(=O)c1ccc(C(=O)/C=C/c2cccc(C#N)c2)cc1` [Compound 18, (E)-4-(3-(3-Cyanophenyl)acryloyl)-N,N-dipentylbenzenesulfonamide] the MMP9 expression (MMP9) was “decreased”, the “Fold Change in transcription, AKAP5” value (U87MG cells) was −3.4 and the “Fold Change in transcription, ANKRD36B” value (U87MG cells) was −2.8. The “Fold Change in transcription, BARD1” value (U87MG cells) was −2.3, the “Fold Change in transcription, BBS10” value (U87MG cells) was −2.3 and the “Fold Change in transcription, CCNA2” value (U87MG cells) was −2.3. For the same compound, the “Fold Change in transcription, CHSY3” value (U87MG cells) was −2.6, the “Fold Change in transcription, DUT” value (U87MG cells) was −2.3 and the “Fold Change in transcription, FBXO43” value (U87MG cells) was −2.7. For the same compound, the “Fold Change in transcription, FPGT” value (U87MG cells) was −2.3, the “Fold Change in transcription, HIST1H2BC” value (U87MG cells) was −2.3 and the “Fold Change in transcription, KCTD4” value (U87MG cells) was −2.8. For the same compound, the “Fold Change in transcription, LYPD6” value (U87MG cells) was −3.1, the “Fold Change in transcription, MYBL1” value (U87MG cells) was −2.6 and the “Fold Change in transcription, SLITRK5” value (U87MG cells) was −3.6. The “Fold Change in transcription, ST8SIA4” value (U87MG cells) was −3.1, the “Fold Change in transcription, ZNF404” value (U87MG cells) was −2.7 and the transwell migration (A172 cells; 10 μM) was “inhibited migration”. The transwell migration (A172 cells; 30 μM) was “inhibited migration” and the “stabilization of PDI to thermal denaturation” value (“stabilization of PDI” for short) (wild-type PDI) was “did not stabilize PDI”.
`N#Cc1cccc(/C=C/C(=O)c2cnccn2)c1` [Compound 29, (E)-3-(3-Oxo-3-(pyrazin-2-yl)prop-1-en-1-yl)benzonitrile] was tested, and the “effect on ANS fluorescence” value (b’ domain of PDI) was “did not hinder dye fluorescence”.
In the case of `COC(=O)c1cccc(/C=C/C(=O)c2cccc(O)c2)c1` [Compound 46, Methyl-(E)-3-(3-(3-hydroxyphenyl)-3-oxoprop-1-en-1-yl)benzoate], the “activity against H256A mutant PDI” value (H256A PDI [2]) is reported as “abolished upon mutation”, the “stabilization (thermal shift) in the H256A mutant” value (H256A PDI [3]) is reported as “not abolished” and the “activity after competition with N-acetyl cysteine (NAC)” value (“activity after competition” below) (PDI [4]) is reported as “abolished by 5 mM NAC, but not by lower concentrations”. The “increase of melting temperature” value (wild-type PDI) was “more than 1 °C” and the “stabilization (thermal shift) in the C53S/C397S mutant” value (C53S/C397S PDI) was “not abolished”.
With `O=C(/C=C/c1cccc(C(F)(F)F)c1)c1ccc(O)cc1` [Compound 55, (E)-1-(4-Hydroxyphenyl)-3-(3-(trifluoromethyl)phenyl)prop-2-en-1-one] the “fold reduction of potency” value (PDI [1]) was 2 to 4 fold.
In the case of `O=C(/C=C/c1ccc(C(F)(F)F)cc1)c1ccc(O)cc1` [Compound 57, (E)-1-(4-Hydroxyphenyl)-3-(4-(trifluoromethyl)phenyl)prop-2-en-1-one], the “fold reduction of potency” value (PDI [1]) is reported as 2 to 4 fold.
In the case of `CCCCCN(CCCCC)S(=O)(=O)c1ccc(C(=O)/C=C/c2cccc(O)c2)cc1` [Compound 59, (E)-4-(3-(3-Hydroxyphenyl)acryloyl)-N,N-dipentylbenzenesulfonamide], the MMP9 expression (MMP9) is reported as “decreased”, the “Fold Difference” value [5] is reported as 3.8 and the “effect on ANS fluorescence” value (b’ domain of PDI) is reported as “competes with ANS”. For the same compound, the “activity against H256A mutant PDI” value (H256A PDI [2]) was “active against the H256A mutant; also recorded: not His256-dependent”, the transwell migration (A172 cells; 30 μM) was “inhibited migration” and the “stabilization (thermal shift) in the H256A mutant” value (H256A PDI [3]) was “not abolished”. For the same compound, the “activity after competition” value (PDI [4]) was “abolished by 5 mM NAC, but not by lower concentrations”, the “increase of melting temperature” value (wild-type PDI) was “more than 1 °C” and the “stabilization (thermal shift) in the C53S/C397S mutant” value (C53S/C397S PDI) was “not abolished”.
`O=C(/C=C/c1ccc(-c2cccnc2)cc1)c1cccc(O)c1` [Compound 68, (E)-1-(3-Hydroxyphenyl)-3-(4-(pyridin-3-yl)phenyl)prop-2-en-1-one] was tested, and the MMP9 expression (MMP9) was “decreased”, the “activity against H256A mutant PDI” value (H256A PDI [2]) was “abolished upon mutation” and the “synergy with ionizing radiation (IR)” value (D54 cells) was “synergized with IR”. The “stabilization (thermal shift) in the H256A mutant” value (H256A PDI [3]) was “not abolished”, the “activity after competition” value (PDI [4]) was “unaffected by up to 5 mM NAC” and the “MMP2 activity and secretion” value (MMP2) was “inhibit MMP2 activity and secretion”. For the same compound, the “increase of melting temperature” value (wild-type PDI) was “more than 1 °C” and the “stabilization (thermal shift) in the C53S/C397S mutant” value (C53S/C397S PDI) was “not abolished”.
For `O=C(/C=C/c1ccc(-c2ccncc2)cc1)c1cccc(O)c1` [Compound 69, (E)-1-(3-Hydroxyphenyl)-3-(4-(pyridin-4-yl)phenyl)prop-2-en-1-one], the “stabilization of PDI” value (wild-type PDI) was “did not stabilize PDI”.
For `O=C(/C=C/c1ccc(O)cc1)c1ccccc1O` [NC587], the “PDI inhibitory activity (in words)” value (PDI [1]) was “inactive”.
For `O=C(/C=C/c1ccccc1O)c1ccccc1O` [NC588], the “PDI inhibitory activity (in words)” value (PDI [1]) was “inactive”.
In the case of `O=C(/C=C/c1cccc(O)c1)c1ccccc1O` [NC589], the “PDI inhibitory activity (in words)” value (PDI [1]) is reported as “inactive”.
`C#CC(=O)N(c1ccc(OC)cc1OC)C(C(=O)NCC(=O)OCC)c1cccs1` (stereo not drawn) [PACMA31, reference compound] was tested, and the MMP9 expression (MMP9) was “decreased”, the “effect on ANS fluorescence” value (b’ domain of PDI) was “did not hinder dye fluorescence” and the “expression of GRP78” value (GRP78) was “increase in expression of GRP78”. For the same compound, the transwell migration (A172 cells; 30 μM) was “inhibited migration”, the “activity after competition” value (PDI [4]) was “significantly abolished” and the “MMP2 activity and secretion” value (MMP2) was “inhibit MMP2 activity and secretion”. For the same compound, the “phosphorylation of EIF2α” value (EIF2α) was “did not induce phosphorylation of EIF2α” and the “stabilization of PDI” value (wild-type PDI) was “does not stabilize PDI”.
In the case of `C[C@]12CC[C@@H]3c4ccc(O)cc4CC[C@H]3[C@@H]1CC[C@@H]2O` [estradiol, reference compound], the “stabilization (thermal shift) in the H256A mutant” value (H256A PDI [3]) is reported as “abolished”, the “stabilization of PDI” value (wild-type PDI) is reported as “stabilizes PDI to thermal denaturation” and the “increase of melting temperature” value (wild-type PDI) is reported as “more than 1 °C”. The “stabilization (thermal shift) in the C53S/C397S mutant” value (C53S/C397S PDI) was “but not the C53S/C397S mutant”.
